Measured values taken from ChEMBL document CHEMBL4033780, “Lipidated Brartemicin Analogues Are Potent Th1-Stimulating Vaccine Adjuvants” (J Med Chem, 2018).
The source made the active and inactive calls. No cut-off for these calls is given here.

Assays:
[1] = Toxicity in Atlantic horseshoe crab blood limulus amebocyte lysate by chromogenic endotoxin test; settings: limulus polyphemus
Procedure, shortened: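 Endotoxin was measured by chromogenic Limulus amebocyte lysate assay at a sensitivity of ≤0.1 EU/mL.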

[2] = target: T1, C-type lectin domain family 4 member E (Mus musculus) (UniProt Q9R0Q8); assay: Agonist activity at mouse mincle coupled with FcRgamma expressed in 2B4-NFAT-GFP reporter cells after 18 hrs by flow cytometric analysis; assay type: cell-based
T1 sequence (whole entry): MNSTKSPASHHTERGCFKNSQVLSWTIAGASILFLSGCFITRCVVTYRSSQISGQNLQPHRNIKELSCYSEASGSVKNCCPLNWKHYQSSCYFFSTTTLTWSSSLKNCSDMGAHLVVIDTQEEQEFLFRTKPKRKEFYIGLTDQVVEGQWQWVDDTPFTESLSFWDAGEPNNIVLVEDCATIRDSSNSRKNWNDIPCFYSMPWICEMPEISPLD
Procedure, shortened: (§1)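 2B4 NFAT-GFP reporter cells expressing mouse or human Mincle plus FcRγ were placed on plates coated with ligand at 0.01, 0.1 or 1 nmol/well; cells expressing FcRγ only served as negative control. Ligand was coated from isopropanol, 0.05 mM, and solvent evaporated. After 18 h, cells were harvested, stained with propidium iodide and GFP read by flow cytometry. Mean of three experiments in duplicate (±SEM).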

[3] = target: T1, C-type lectin domain family 4 member E (Mus musculus); assay: Agonist activity at mincle in wild type C57BL/6 mouse GM-CSF derived BMDM assessed as increase in IL-1beta release at 0.1 to 1 nmol after 24 hrs by sandwich ELISA
Procedure, shortened: (§2)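 Wild-type or Mincle−/− C57BL/6 bone marrow was cultured 8 days with GM-CSF 50 ng/mL in complete RPMI. Macrophages were detached with Acutase and seeded on ligand-coated plates (0.1 or 1 nmol/well); LPS 100 ng/mL was used as comparator. Supernatant was taken at 24 h and TNF, IL-6, IL-1β and MIP-2 measured by sandwich ELISA. Representative of three experiments in triplicate (±SD).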

[4] = target: T2, C-type lectin domain family 4 member E (Homo sapiens) (UniProt Q9ULY5); assay: Agonist activity at human mincle coupled with FcRgamma expressed in 2B4-NFAT-GFP reporter cells after 18 hrs by flow cytometric analysis; assay type: cell-based; procedure, shortened: as §1
T2 sequence (whole entry): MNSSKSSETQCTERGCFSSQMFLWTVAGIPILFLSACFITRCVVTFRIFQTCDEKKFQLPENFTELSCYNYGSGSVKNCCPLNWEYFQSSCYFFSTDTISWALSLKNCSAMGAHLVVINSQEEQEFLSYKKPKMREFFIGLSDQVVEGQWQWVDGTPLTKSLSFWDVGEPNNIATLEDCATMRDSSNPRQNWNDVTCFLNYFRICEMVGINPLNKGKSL

[5] = target: T1, C-type lectin domain family 4 member E (Mus musculus); assay: Agonist activity at mincle in wild type C57BL/6 mouse GM-CSF derived BMDM assessed as increase in MIP2 release at 0.1 to 1 nmol after 24 hrs by sandwich ELISA; procedure, shortened: as §2
[6] = target: T1, C-type lectin domain family 4 member E (Mus musculus); assay: Agonist activity at mincle in wild type C57BL/6 mouse GM-CSF derived BMDM assessed as increase in IL-6 release at 0.1 to 1 nmol after 24 hrs by sandwich ELISA; procedure, shortened: as §2
[7] = target: T1, C-type lectin domain family 4 member E (Mus musculus); assay: Binding affinity to recombinant mouse mincle extracellular domain fused with human IgG Fc expressed in HEK293T cells at 0.1 nmol by ELISA; assay type: cell-based; settings: HEK-293T
BMDM [8] = assay: Immunostimulatory activity in mincle-/- C57BL/6 mouse GM-CSF derived BMDM assessed as increase in MIP2 release at […] after 24 hrs by sandwich ELISA method; assay type: functional, cell-based; procedure, shortened: as §2
BMDM [9] = assay: Immunostimulatory activity in mincle-/- C57BL/6 mouse GM-CSF derived BMDM assessed as increase in TNF release at […] after 24 hrs by sandwich ELISA method; assay type: functional, cell-based; procedure, shortened: as §2
BMDM [10] = assay: Immunostimulatory activity in mincle-/- C57BL/6 mouse GM-CSF derived BMDM assessed as increase in IL-1beta release at […] after 24 hrs by sandwich ELISA method; assay type: functional, cell-based; procedure, shortened: as §2
BMDM [11] = assay: Immunostimulatory activity in mincle-/- C57BL/6 mouse GM-CSF derived BMDM assessed as increase in IL-6 release at […] after 24 hrs by sandwich ELISA method; assay type: functional, cell-based; procedure, shortened: as §2
[12] = target: T1, C-type lectin domain family 4 member E (Mus musculus); assay: Agonist activity at mincle in wild type C57BL/6 mouse GM-CSF derived BMDM assessed as increase in TNF release at 0.1 to 1 nmol after 24 hrs by sandwich ELISA; procedure, shortened: as §2
[13] = target: T2, C-type lectin domain family 4 member E (Homo sapiens); assay: Binding affinity to recombinant human mincle extracellular domain fused with human IgG Fc expressed in HEK293T cells at 0.1 nmol by ELISA; assay type: cell-based; settings: HEK-293T
[14] = target: T2, C-type lectin domain family 4 member E (Homo sapiens); assay: Agonist activity at human mincle coupled with FcRgamma expressed in 2B4-NFAT-GFP reporter cells at higher concentration after 18 hrs by flow cytometric analysis; assay type: cell-based; procedure, shortened: as §1
[15] = target: T1, C-type lectin domain family 4 member E (Mus musculus); assay: Agonist activity at mouse mincle coupled with FcRgamma expressed in 2B4-NFAT-GFP reporter cells up to 1 nmol after 18 hrs by flow cytometric analysis; assay type: cell-based; procedure, shortened: as §1

Activity [3]	Activity [5]	Activity [6]	Activity [7]	Activity [12]	Activity [13]	Compound	Activity [1]	Activity (BMDM [8])	Activity (BMDM [9])	Activity (BMDM [10])	Activity (BMDM [11])	further results
–	–	–	–	–	–	CCCCOc1ccc(C(=O)OC[C@H]2O[C@H](O[C@H]3O[C@H](COC(=O)c4ccc(OCCCC)cc4OCc4ccccc4)[C@@H](OCc4ccccc4)[C@H](OCc4ccccc4)[C@H]3OCc3ccccc3)[C@H](OCc3ccccc3)[C@@H](OCc3ccccc3)[C@@H]2OCc2ccccc2)c(OCc2ccccc2)c1	<= 0.1 EU/ml	–	–	–	–	–
–	–	–	–	–	–	CCCCCCCCCCCCCCCCCCOc1cc(C)c(C(=O)OC[C@H]2O[C@H](O[C@H]3O[C@H](COC(=O)c4c(C)cc(OCCCCCCCCCCCCCCCCCC)cc4OCc4ccccc4)[C@@H](OCc4ccccc4)[C@H](OCc4ccccc4)[C@H]3OCc3ccccc3)[C@H](OCc3ccccc3)[C@@H](OCc3ccccc3)[C@@H]2OCc2ccccc2)c(OCc2ccccc2)c1	<= 0.1 EU/ml	–	–	–	–	–
Active	Active	Active	Active	Active	Active	CCCCCCCCCCCCCCCCCCOc1cc(C)c(C(=O)OC[C@H]2O[C@H](O[C@H]3O[C@H](COC(=O)c4c(C)cc(OCCCCCCCCCCCCCCCCCC)cc4O)[C@@H](O)[C@H](O)[C@H]3O)[C@H](O)[C@@H](O)[C@@H]2O)c(O)c1	<= 0.1 EU/ml	inactive	inactive	inactive	inactive	Activity [2]: Dose-dependent effect; Activity [4]: Dose-dependent effect
inactive	inactive	inactive	inactive	inactive	inactive	COc1ccc(C(=O)OC[C@H]2O[C@H](O[C@H]3O[C@H](COC(=O)c4ccc(OC)cc4O)[C@@H](O)[C@H](O)[C@H]3O)[C@H](O)[C@@H](O)[C@@H]2O)c(O)c1	<= 0.1 EU/ml	inactive	inactive	inactive	inactive	Activity [14]: Active
–	–	–	–	–	–	CCCCCCCOc1ccc(C(=O)OC[C@H]2O[C@H](O[C@H]3O[C@H](COC(=O)c4ccc(OCCCCCCC)cc4OCc4ccccc4)[C@@H](OCc4ccccc4)[C@H](OCc4ccccc4)[C@H]3OCc3ccccc3)[C@H](OCc3ccccc3)[C@@H](OCc3ccccc3)[C@@H]2OCc2ccccc2)c(OCc2ccccc2)c1	<= 0.1 EU/ml	–	–	–	–	–
–	–	–	–	–	–	CCCCCCCCCCCCCCCCCCOc1ccc(C(=O)OC[C@H]2O[C@H](O[C@H]3O[C@H](COC(=O)c4ccc(OCCCCCCCCCCCCCCCCCC)cc4OCc4ccccc4)[C@@H](OCc4ccccc4)[C@H](OCc4ccccc4)[C@H]3OCc3ccccc3)[C@H](OCc3ccccc3)[C@@H](OCc3ccccc3)[C@@H]2OCc2ccccc2)c(OCc2ccccc2)c1	<= 0.1 EU/ml	–	–	–	–	–
Active	Active	Active	Active	Active	Active	CCCCCCCCCCCCCCCCCCOc1ccc(C(=O)OC[C@H]2O[C@H](O[C@H]3O[C@H](COC(=O)c4ccc(OCCCCCCCCCCCCCCCCCC)cc4)[C@@H](O)[C@H](O)[C@H]3O)[C@H](O)[C@@H](O)[C@@H]2O)cc1	<= 0.1 EU/ml	inactive	inactive	inactive	inactive	Activity [2]: Dose-dependent effect; Activity [4]: Dose-dependent effect
inactive	inactive	inactive	inactive	inactive	inactive	Cc1cc(O)cc(O)c1C(=O)OC[C@H]1O[C@H](O[C@H]2O[C@H](COC(=O)c3c(C)cc(O)cc3O)[C@@H](O)[C@H](O)[C@H]2O)[C@H](O)[C@@H](O)[C@@H]1O [BRARTEMICIN]	<= 0.1 EU/ml	inactive	inactive	inactive	inactive	Activity [15]: inactive
–	–	–	–	–	–	CCCCCCCOc1ccc(C(=O)OC[C@H]2O[C@H](O[C@H]3O[C@H](COC(=O)c4ccc(OCCCCCCC)cc4)[C@@H](OCc4ccccc4)[C@H](OCc4ccccc4)[C@H]3OCc3ccccc3)[C@H](OCc3ccccc3)[C@@H](OCc3ccccc3)[C@@H]2OCc2ccccc2)cc1	<= 0.1 EU/ml	–	–	–	–	–
–	–	–	–	–	–	COc1ccc(C(=O)OC[C@H]2O[C@H](O[C@H]3O[C@H](COC(=O)c4ccc(OC)cc4OCc4ccccc4)[C@@H](OCc4ccccc4)[C@H](OCc4ccccc4)[C@H]3OCc3ccccc3)[C@H](OCc3ccccc3)[C@@H](OCc3ccccc3)[C@@H]2OCc2ccccc2)c(OCc2ccccc2)c1	<= 0.1 EU/ml	–	–	–	–	–
–	–	–	–	–	–	Cc1cc(OCc2ccccc2)cc(OCc2ccccc2)c1C(=O)OC[C@H]1O[C@H](O[C@H]2O[C@H](COC(=O)c3c(C)cc(OCc4ccccc4)cc3OCc3ccccc3)[C@@H](OCc3ccccc3)[C@H](OCc3ccccc3)[C@H]2OCc2ccccc2)[C@H](OCc2ccccc2)[C@@H](OCc2ccccc2)[C@@H]1OCc1ccccc1	<= 0.1 EU/ml	–	–	–	–	–
–	–	–	–	–	–	O=C(OC[C@H]1O[C@H](O[C@H]2O[C@H](COC(=O)c3ccc(OCc4ccccc4)cc3OCc3ccccc3)[C@@H](OCc3ccccc3)[C@H](OCc3ccccc3)[C@H]2OCc2ccccc2)[C@H](OCc2ccccc2)[C@@H](OCc2ccccc2)[C@@H]1OCc1ccccc1)c1ccc(OCc2ccccc2)cc1OCc1ccccc1	<= 0.1 EU/ml	–	–	–	–	–
–	–	–	–	–	–	CCCCCCCCCCCCCCCCCCOc1ccc(C(=O)OC[C@H]2O[C@H](O[C@H]3O[C@H](COC(=O)c4ccc(OCCCCCCCCCCCCCCCCCC)cc4)[C@@H](OCc4ccccc4)[C@H](OCc4ccccc4)[C@H]3OCc3ccccc3)[C@H](OCc3ccccc3)[C@@H](OCc3ccccc3)[C@@H]2OCc2ccccc2)cc1	<= 0.1 EU/ml	–	–	–	–	–
inactive	inactive	inactive	inactive	inactive	inactive	O=C(OC[C@H]1O[C@H](O[C@H]2O[C@H](COC(=O)c3ccc(O)cc3O)[C@@H](O)[C@H](O)[C@H]2O)[C@H](O)[C@@H](O)[C@@H]1O)c1ccc(O)cc1O	<= 0.1 EU/ml	inactive	inactive	inactive	inactive	Activity [15]: inactive
